Results gathered from unrelated publications.
Target: Serine/threonine-protein kinase mTOR (MTOR, Homo sapiens, UniProt P42345)

SMILES	read-out	action	technique	tested at	measurement	result
C[C@@H](c1cccc(C#N)c1)n1cc(Cl)cc(C(N)=O)c1=N	cell-free assay		competition with immobilised ligand	1 µM	remaining binding	96%
CN(c1nccc(-c2cnn3ncccc23)n1)C1CC1	cell-free assay			1 µM	remaining signal	100%
CCN(CC)c1ccc(C2=NNC(=O)CC2C)cc1[N+](=O)[O-] (centres unmarked)	enzyme activity	inhibitor		10 µM	remaining activity	110%
Cn1cc(Cl)c2c(Oc3c(F)cc(Nc4cc(Cl)nc(N)n4)cc3F)ccnc21	cell-free assay		competition with immobilised ligand	0.1 µM	remaining binding	85%
Cc1ccc(NC(=O)c2ccc(C)c(C(F)(F)F)c2)cc1C#Cc1nn(C2CCC(O)CC2)c2ncnc(N)c12 (centres unmarked)	cell-free assay	inhibitor		10 µM	remaining signal	101%
CCCCN(CCCC)C(=O)CN1C[C@@H](c2cc(OC)c3c(c2)OCO3)[C@H](C(=O)O)[C@H]1CC(C)(C)CCC	cell-free assay		competition with immobilised ligand	1 µM	remaining binding	100%
CC(C)(C)c1nc2c(s1)c1nc(N)ncc1c1ccc(NS(=O)(=O)c3c(F)cccc3F)c(F)c12	enzyme activity	inhibitor	radiometric	1 µM	remaining activity	103%
CNC(=O)Nc1ccc2c(c1)[C@@]1(CC2)OC(=O)N(CC(=O)N(Cc2ccc(F)cc2)[C@@H](C)C(F)(F)F)C1=O	cell-free assay		competition with immobilised ligand	1 µM	remaining binding	100%
COc1cc2ncnc(Nc3ccc(Oc4ccccc4)c(C)c3C)c2cc1OC	enzyme activity	inhibitor		1 µM	inhibition	0%
Cc1ccc(C(=O)NCc2ccsc2)cc1C#Cc1cn(C(C)C)c2ncnc(N)c12	enzyme activity	inhibitor		1 µM	activity vs control	105%
CCCS(=O)(=O)Nc1ccc(F)c(C(=O)c2c[nH]c3ncc(-c4ccc(Cl)cc4)cc23)c1F	enzyme activity	inhibitor		1 µM	inhibition	< 10%
CNCc1ccc(-c2cc(-c3nc(-c4ccc(S(=O)(=O)C(C)C)cc4)cnc3N)on2)cc1	enzyme activity	inhibitor		2 µM	inhibition	37%
COc1cc(Cl)c(C(=O)N[C@@H](CN[C@H]2CC[C@@H](N)CC2)Cc2ccc(C#N)cc2)cc1-c1ccc(CN[C@H](C)c2ccc(C)cc2)o1	enzyme activity	inhibitor		1 µM	remaining activity	98%
CS(=O)(=O)Nc1cccc(-c2csc(NC(=O)CSc3nc4nccnc4c(=O)n3CCc3ccccc3)n2)c1	enzyme activity	inhibitor		10 µM	inhibition	1%
CS(=O)(=O)NCC[C@H](NC(=O)c1cncc2c1cnn2-c1ccc(F)cc1)c1ccnc(S(C)(=O)=O)c1	cell-free assay		competition with immobilised ligand	1 µM	remaining binding	88%
O=C(CSc1nc2nccnc2c(=O)n1CCc1ccccc1)Nc1ccccc1	enzyme activity	inhibitor		10 µM	inhibition	31%
Cc1cc(NC(=O)c2cccc3cc(-c4cccc5[nH]nc(N)c45)ccc23)ccc1F	enzyme activity	inhibitor		0.1 µM	activity vs control	92%
